Hits are enriched below; roughly 9.2% of the tested compounds scored in any of these assays.
L major viab – Leishmania major promastigote growth inhibition, primary screen | inhibition, % at 10 µM | 9% of 200,000 active | Leishmania major promastigotes, resazurin fluorescence viability; in the data active = inhibition above about 50%;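 note: promastigotes grown with compound for 44 hours at 28 °C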
bCat KO growth – primary screen for growth suppressors in beta-catenin knockout HCT116 cells (colon tumor, human) | HCT116 beta-catenin knockout viability, CellTiter-Glo, 60 h; stronger effect = lower value | viability, % at 10 µM | 1.5% of 140,000 active | AID 818, 2007;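 active = viability at or under a set limit, the compound median less 4 SD, cut at about 6% in these data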;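 note: 0% = Hyamine 1622 control at 20 µM and 100% = untreated cell control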
Autophagy mod – autophagy modulators in MEF cells, primary screen, imaging, high-content, MEF GFP-LC3 | MEF GFP-LC3 puncta imaging; test concentration mostly 10 µM | calls only at 10 µM (by protocol) | 0.98% of 190,000 active;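 active = percentage of spot-positive cells more than 3 SD above its plate mean, without a fluorescence outlier flag or 80% toxicity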;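 note: spot-positive cell cutoff set from DMSO-treated cells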
PTEN del growth – growth suppression of PTEN-null HCT116, primary screen, cell-based, CellTiter-Glo. HCT116 PTEN-null viability, 60 h; stronger effect = lower value. 1.2% of 140,000 active. AID 827, 2007. viability, % at 10 µM;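 active = viability at or below a set limit, 4 SD under the median of all tested compounds, cut at about 3.7% in these data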;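 note: PTEN knockout HCT116 line with beta catenin targeted HCT116 as companion control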
Dynein cargo inh – inhibitors of GR-EGFP nuclear translocation, primary screen, dynein cargo transport inhibitor project, imaging, high-content, 3617.4 mouse cells; test concentration mostly 20 µM; stimulated with dexamethasone, 1 µM; stronger effect = lower value; z-score, hits read low; 0.47% of 220,000 active; AID 1381, 2008;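 active = plate z-score of nuclear minus cytoplasmic receptor signal below a set negative limit, without overly bright fluorescence or cell loss, cut at about -3.5 in these data, passing the limit was not always enough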;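 note: z-score of nuclear minus cytoplasmic ring GR-EGFP intensity difference per well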
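Buffer or medium: tet-free, stripped-serum medium; reagent: dexamethasone at 1.0 µM final, 30 min; incubation: 48 h induction, 1 h compound, 30 min dex at 37 °C; measured by: formaldehyde fixation, Hoechst nuclear stain, 10x automated fluorescence imaging; read-out: nuclear-to-cytoplasmic GR-EGFP distribution per well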
An asterisk follows results filed as active; i = inactive; x = not tested or not shown; + = active, no number.

SMILES | L major viab | bCat KO growth | Autophagy mod | PTEN del growth | Dynein cargo inh
CCOC(=O)CC1=NN(c2ccccc2)C(=O)/C1=C\c1ccc(N(C)C)cc1 | 96* | 85 | i | 88 | 2.2
CC1CN(c2nnc(-c3ccccc3)c3ccccc23)CC(C)O1 (stereo not given) | 32 | x | i | x | -0.19
CCCCc1ccc(NC(=S)Nc2ccc(Nc3ccc(OC)cc3)cc2)cc1 | 60* | 44 | i | 49 | -0.55
O=C(O)c1ccc(N2C(=O)Nc3ccccc3N2O)cc1 | -1 | x | i | x | -0.26
Cc1cc(Cl)cc(Cl)c1OCCOCCN(C)C | 65* | 78 | i | 83 | -0.2
CCn1c(CNC(=O)c2ccccc2F)nnc1SCc1nc2ccccc2c(=O)[nH]1 | -5 | x | i | x | -0.7
COc1ccc(C2C(C#N)=C(N)Oc3n[nH]c(C)c32)cc1CSc1ccccn1 (stereo not given) | 98* | 102 | i | 105 | -0.6
Cc1ccc(C(=O)N(Cc2cccnc2)Cc2cc3cc(C)ccc3n3nnnc23)cc1 | 96* | x | i | x | 0.16
CN1CCCN(C(=O)c2ccc(Cl)c(S(=O)(=O)N(C)c3ccccc3)c2)CC1 | 72* | 94 | i | 101 | 0.96
CCCCOc1ccc(-c2nnn(CC(=O)NCc3ccco3)n2)cc1 | 2 | 29 | + | 31 | 0.74
Clc1ccc(C[n+]2csc3ccccc32)cc1 | 0 | 104 | + | 92 | 1.9
COc1ccccc1OCCNC(=O)Nc1cc(F)c(F)cc1Cl | x | x | x | x | -0.87
Cc1ccc(-c2csc3ncnc(-n4nnc5ccccc54)c23)cc1C | 76* | 73 | i | 84 | -1
Cc1cccc2c(C(=O)Nc3ccc(Br)cc3)cc(-c3ccccn3)nc12 | -1 | x | i | x | -0.031
CCNC(=S)NCCN1CCOCC1 | -6 | 85 | i | 95 | 0.15
O=C(Nc1ncc(Br)s1)C(Cc1ccccc1)n1cccc1 (stereo not given) | 25 | 58 | i | 56 | 0.72
Cc1nnc(SCC(=O)NCC(=O)Nc2ccc(F)c(F)c2F)n1Cc1ccccc1 | -5 | x | i | x | -0.58
Cc1cc(C)n2nc(SCC(=O)Nc3c(C)n(C)n(-c4ccccc4)c3=O)nc2n1 | -7 | 92 | i | 100 | -1.1
CS(=O)(=O)c1ccc(Cl)c(NC(=O)CSc2nc3ccccc3c(=O)n2CCCN2CCOCC2)c1 | 85* | 93 | i | 93 | -1
CC(C)(C)c1nc(SCC(=O)c2ccccc2)c2ccccc2n1 | -1 | x | + | x | 0.15
Cc1nn(CC(=O)Nc2cccc(S(N)(=O)=O)c2)c(C)c1[N+](=O)[O-] | 63* | 98 | i | 100 | 0.91
CCc1cc[n+](C2=C([O-])c3ccccc3C(=O)/C2=N\S(=O)(=O)c2cccs2)cc1 | 99* | 2.8* | i | 3.2* | -2.6
COc1ccc(NC(=S)N(CCc2nc3cc(C)c(C)cc3[nH]2)Cc2cccnc2)cc1 | 90* | 92 | i | 72 | 0.34
Cc1cc(C)nc(Nc2nc3ccccc3[nH]2)n1 | 35 | 77 | i | 83 | 1.3
COc1ccc(-c2cc(C(F)(F)F)c(C#N)c(SCC(=O)Nc3ccccc3C#N)n2)cc1 | -6 | 3.2* | + | 5 | 0.14
SMILES | L major viab | bCat KO growth | Autophagy mod | PTEN del growth | Dynein cargo inh
CCC(=O)NCCNc1ccc([N+](=O)[O-])cn1 | -5 | 88 | i | 94 | 1.2
Cc1ccc(NC(=O)CN(C)CC(=O)Nc2ccccc2Oc2ccccc2)cc1 | -5 | x | + | x | 0.88
O=C(CNC(=O)c1cccc(F)c1)N/N=C/c1cccc([N+](=O)[O-])c1 | 81* | 96 | i | 95 | -0.15
CSc1cccc(CN2CCC(CO)(Cc3cccc(C(F)(F)F)c3)CC2)c1 | 81* | x | i | x | -0.72
CN(C)/C=N/c1nc2nccc(-c3cccnc3)n2n1 | 1 | x | i | x | 0.17
CCOC(=O)C(CO)(NC(C)=O)C(=O)OCC | 4 | 84 | i | 97 | -0.21
COc1ccc(S(=O)(=O)N2CCOCC2)cc1NC(=O)CN1CCC(Cc2ccccc2)CC1 | 99* | 31 | i | 40 | 0.9
CCc1ccc(OCC(=O)NC(NC(=S)Nc2ccccc2C)C(Cl)(Cl)Cl)cc1 (stereo not given) | 36 | 45 | i | 39 | 0.26
COc1ccc(/C=C/C(=O)CCC(=O)O)cc1 | -1 | x | i | x | -0.47
Cc1ccc(S(=O)(=O)Nc2ccc3c(c2)OCCO3)cc1C | 13 | x | i | x | 3
CCOCCCn1c(=S)[nH]c2cc(C(=O)NCC(OC)OC)ccc2c1=O | -10 | x | i | x | -0.81
Nc1[nH]n(-c2ccccc2)c(=O)c1N=Nc1ccc2ncsc2c1 | x | x | x | x | -0.55
Cc1ccc(NS(=O)(=O)c2ccc3c(c2)c(=O)n(C)c(=O)n3C)cc1F | 68* | 50 | i | 62 | 0.076
CCOC(=O)c1sc(NC(=O)CCN2CCN(C)CC2)c(C(=O)OCC)c1C | 100* | x | i | x | -0.85
Cc1ccc(-c2[nH]nc3c2C(c2ccsc2)C(C#N)=C(N)O3)cc1 (stereo not given) | 7 | 85 | i | 96 | 0.95
O=C(NCc1ccco1)c1ccc(Cn2c(=O)c3sccc3n(Cc3cccc(F)c3)c2=O)cc1 | 4 | 85 | i | 85 | 0.24
Cc1ccc(-n2c(C)nnc2SCC(=O)N2CCc3ccccc3C2)cc1 | -6 | 85 | i | 83 | -0.77
Cc1nnc(NC(=O)c2ccc(S(=O)(=O)C(F)F)cc2)s1 | x | x | x | x | -0.84
CC12CCC(C(=O)O)(c3nc4cc([N+](=O)[O-])ccc4nc31)C2(C)C (stereo not given) | x | x | x | x | -1.2
Cc1ccc(C(=O)/C=C/c2ccc(F)cc2)o1 | 98* | 9 | i | 9 | -1.3
Cc1nc2sccn2c(=O)c1CCN1CCC(=C(c2ccc(F)cc2)c2ccc(F)cc2)CC1 | 14 | 40 | i | 46 | -1.1
COc1cccc(OCC(=O)O/N=C(\N)c2ccc(OC)c(OC)c2)c1 | 49 | 86 | i | 86 | -0.86
COc1nc(-c2ccccc2)ncc1S(=O)(=O)c1ccccc1 | 3 | x | i | x | -0.44
COc1ccc(Br)cc1CN(C)C(C)C(=O)Nc1cc([N+](=O)[O-])ccc1OC (stereo not given) | 2 | 64 | i | 55 | 2.2
CCOC(=O)c1cn(-c2nc(-c3ccc(Cl)c(Cl)c3)cs2)c2c(F)c(N3CCOCC3)c(F)cc2c1=O | 0 | 1.7* | i | 1.2* | 1.1
Cc1ccc(NC(=S)Nc2ccc3nc(-c4ccccn4)c(-c4ccccn4)nc3c2)cc1C | 72* | 93 | i | 81 | 0.1

Bioassay records: PubChem BioAssay, several laboratories
